How the values were obtained:
Format in all cases: functional
[1] = system: COLO 205; assay: Growth inhibition of human COLO 205 cells assessed as cell growth at 0.1 uM incubated for 48 hrs by sulforhodamine B assay relative to control; settings: read-out: Activity
How it was run: (§1)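 NCI Developmental Therapeutics Program NCI60 panel. Compounds that were active in the 10 µM one-dose screen went on to dose–response testing. Growth at each concentration is expressed relative to untreated control (100%). GI50 (concentration giving 50% of maximal inhibition of proliferation) and TGI (concentration giving total growth inhibition) were derived from the curves.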

[2] = system: K562; assay: Growth inhibition of human K562 cells assessed as cell growth at 0.1 uM incubated for 48 hrs by sulforhodamine B assay relative to control; settings: read-out: Activity
[3] = system: SNB-19; assay: Growth inhibition of human SNB-19 cells assessed as cell growth at 1 uM incubated for 48 hrs by sulforhodamine B assay relative to control; settings: read-out: Activity
[4] = system: Malme-3M; assay: Growth inhibition of human Malme-3M cells assessed as cell growth at 0.01 uM incubated for 48 hrs by sulforhodamine B assay relative to control; settings: read-out: Activity
[5] = system: MDA-MB-435; assay: Growth inhibition of human MDA-MB-435 cells incubated for 48 hrs by sulforhodamine B assay
How it was run: (§2)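 NCI60 panel at the NCI Developmental Therapeutics Program. Only compounds active in the 10 µM screen went to dose-response testing. GI50, the concentration giving 50% of maximal inhibition of proliferation, and TGI, the concentration giving total growth inhibition, were derived from the dose-response curves.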

[6] = system: IGROV-1; assay: Growth inhibition of human IGROV-1 cells assessed as cell growth at 0.1 uM incubated for 48 hrs by sulforhodamine B assay relative to control; settings: read-out: Activity
[7] = system: TK-10; assay: Growth inhibition of human TK-10 cells assessed as cell growth at 1 uM incubated for 48 hrs by sulforhodamine B assay relative to control; settings: read-out: Activity
[8] = system: SK-OV-3; assay: Growth inhibition of human SK-OV-3 cells assessed as cell growth at 0.1 uM incubated for 48 hrs by sulforhodamine B assay relative to control; settings: read-out: Activity
[9] = system: Hs-578T; assay: Growth inhibition of human Hs-578T cells incubated for 48 hrs by sulforhodamine B assay; how it was run: as §2
[10] = system: MDA-MB-435; assay: Growth inhibition of human MDA-MB-435 cells assessed as cell growth at 1 uM incubated for 48 hrs by sulforhodamine B assay relative to control; settings: read-out: Activity
[11] = system: SK-OV-3; assay: Growth inhibition of human SK-OV-3 cells assessed as cell growth at 100 uM incubated for 48 hrs by sulforhodamine B assay relative to control; settings: read-out: Activity
[12] = system: K562; assay: Growth inhibition of human K562 cells assessed as cell growth at 0.01 uM incubated for 48 hrs by sulforhodamine B assay relative to control; settings: read-out: Activity
[13] = system: SN12C; assay: Growth inhibition of human SN12C cells assessed as cell growth at 1 uM incubated for 48 hrs by sulforhodamine B assay relative to control; settings: read-out: Activity
[14] = system: CCRF-CEM; assay: Growth inhibition of human CCRF-CEM cells incubated for 48 hrs by sulforhodamine B assay; how it was run: as §1
[15] = system: SF-268; assay: Growth inhibition of human SF-268 cells assessed as cell growth at 0.01 uM incubated for 48 hrs by sulforhodamine B assay relative to control; settings: read-out: Activity
[16] = system: SN12C; assay: Growth inhibition of human SN12C cells assessed as cell growth at 0.01 uM incubated for 48 hrs by sulforhodamine B assay relative to control; settings: read-out: Activity
[17] = system: ACHN; assay: Growth inhibition of human ACHN cells incubated for 48 hrs by sulforhodamine B assay; how it was run: as §1
[18] = system: UACC-62; assay: Growth inhibition of human UACC-62 cells assessed as cell growth at 0.1 uM incubated for 48 hrs by sulforhodamine B assay relative to control; settings: read-out: Activity
[19] = system: HOP-62; assay: Growth inhibition of human HOP-62 cells assessed as cell growth at 100 uM incubated for 48 hrs by sulforhodamine B assay relative to control; settings: read-out: Activity
[20] = system: MOLT-4; assay: Growth inhibition of human MOLT-4 cells incubated for 48 hrs by sulforhodamine B assay; how it was run: as §2
[21] = system: PC-3; assay: Growth inhibition of human PC-3 cells assessed as cell growth at 1 uM incubated for 48 hrs by sulforhodamine B assay relative to control; settings: read-out: Activity
[22] = system: HCC 2998; assay: Growth inhibition of human HCC 2998 cells assessed as cell growth at 0.1 uM incubated for 48 hrs by sulforhodamine B assay relative to control; settings: read-out: Activity; how it was run: as §1
[23] = system: NCI-H460; assay: Growth inhibition of human NCI-H460 cells assessed as cell growth at 0.01 uM incubated for 48 hrs by sulforhodamine B assay relative to control; settings: read-out: Activity
[24] = system: SNB-19; assay: Growth inhibition of human SNB-19 cells assessed as cell growth at 100 uM incubated for 48 hrs by sulforhodamine B assay relative to control; settings: read-out: Activity
[25] = system: ACHN; assay: Growth inhibition of human ACHN cells assessed as cell growth at 0.01 uM incubated for 48 hrs by sulforhodamine B assay relative to control; settings: read-out: Activity
[26] = system: HCT-116; assay: Growth inhibition of human HCT-116 cells incubated for 48 hrs by sulforhodamine B assay; how it was run: as §2
[27] = system: UACC-257; assay: Growth inhibition of human UACC-257 cells assessed as cell growth at 1 uM incubated for 48 hrs by sulforhodamine B assay relative to control; settings: read-out: Activity
[28] = system: OVCAR-3; assay: Growth inhibition of human OVCAR-3 cells incubated for 48 hrs by sulforhodamine B assay
How it was run: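 NCI DTP 60-line human tumour panel. Dose-response curves were run only for ligands active in the initial 10 µM screen. GI50 (concentration giving 50% of maximal inhibition of proliferation) and TGI (concentration giving total growth inhibition) were derived from these curves.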

[29] = system: A498; assay: Growth inhibition of human A498 cells assessed as cell growth at 0.1 uM incubated for 48 hrs by sulforhodamine B assay relative to control; settings: read-out: Activity; how it was run: as §1
[30] = system: OVCAR-5; assay: Growth inhibition of human OVCAR-5 cells assessed as cell growth at 0.01 uM incubated for 48 hrs by sulforhodamine B assay relative to control; settings: read-out: Activity
[31] = system: OVCAR-5; assay: Growth inhibition of human OVCAR-5 cells assessed as cell growth at 0.1 uM incubated for 48 hrs by sulforhodamine B assay relative to control; settings: read-out: Activity
[32] = system: COLO 205; assay: Growth inhibition of human COLO 205 cells assessed as cell growth at 100 uM incubated for 48 hrs by sulforhodamine B assay relative to control; settings: read-out: Activity; how it was run: as §1
[33] = system: UACC-62; assay: Growth inhibition of human UACC-62 cells assessed as cell growth at 1 uM incubated for 48 hrs by sulforhodamine B assay relative to control; settings: read-out: Activity
[34] = system: HCT-116; assay: Growth inhibition of human HCT-116 cells assessed as cell growth at 100 uM incubated for 48 hrs by sulforhodamine B assay relative to control; settings: read-out: Activity
[35] = system: CAKI-1; assay: Growth inhibition of human CAKI-1 cells assessed as cell growth at 100 uM incubated for 48 hrs by sulforhodamine B assay relative to control; settings: read-out: Activity; how it was run: as §1
[36] = read-out: LC50 (the source's name)

SMILES: Cc1cc(C)c(NC(=O)c2sc3nc4c(cc3c2N)CN(Cc2ccccc2)CC4)c(C)c1
- growth at 0.1 µM [1]: 104%
- growth at 0.1 µM [2]: 105%
- growth at 1 µM [3]: 87%
- growth at 0.01 µM [4]: 106%
- GI50 [5]: 399 nM
- TGI [5]: 4.38 µM
- CC50 [5, 36]: 68.9 µM
- growth at 0.1 µM [6]: 94%
- growth at 1 µM [7]: 95%
- growth at 0.1 µM [8]: 98%
- GI50 [9]: 2660 nM
- TGI [9]: 65.9 µM
- CC50 [9, 36]: > 100 µM
- growth at 1 µM [10]: 20%
- growth at 100 µM [11]: 16%
- growth at 0.01 µM [12]: 108%
- growth at 1 µM [13]: 92%
- GI50 [14]: 3.16 µM
- LC50 [14]: > 100 µM
- TGI [14]: 59.7 µM
- growth at 0.01 µM [15]: 98%
- growth at 0.01 µM [16]: 104%
- GI50 [17]: 6.31 µM
- TGI [17]: > 100 µM
- CC50 [17, 36]: > 100 µM
- growth at 0.1 µM [18]: 97%
- growth at 100 µM [19]: 7%
- GI50 [20]: 4.15 µM
- TGI [20]: > 100 µM
- CC50 [20, 36]: > 100 µM
- growth at 1 µM [21]: 75%
- growth at 0.1 µM [22]: 98%
- growth at 0.01 µM [23]: 99%
- growth at 100 µM [24]: 25%
- growth at 0.01 µM [25]: 97%
- GI50 [26]: 2890 nM
- LC50 (concentration killing 50% of cells) [26]: 67.2 µM
- TGI [26]: 16 µM
- growth at 1 µM [27]: 80%
- GI50 [28]: 2320 nM
- TGI [28]: 12.6 µM
- CC50 [28, 36]: > 100 µM
- growth at 0.1 µM [29]: 91%
- growth at 0.01 µM [30]: 90%
- growth at 0.1 µM [31]: 96%
- growth at 100 µM [32]: -60%
- growth at 1 µM [33]: 69%
- growth at 100 µM [34]: -64%
- growth at 100 µM [35]: 4%

Reference: ChEMBL document CHEMBL4715736, “Identification of anticancer agents based on the thieno[2,3-b]pyridine and 1H-pyrazole molecular scaffolds” (2016)
